Bioassay records (PubChem BioAssay)
MrgX1 PAM = human MrgX1 positive allosteric modulation, primary screen; Q96LB2; MrgX1-HEK293, Fluo-4 calcium flux, FDSS; hits give high values; AID 588675; B-score at 10 µM; hit rate 0.63% among 310,000;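 active = plate-corrected calcium response at least 3 library SD above typical, normal starting fluorescence, not activating the receptor alone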;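 note: compound read alongside a low EC10 to EC30 dose of BAM8-22 agonist; peak minus trough fluorescence over baseline measured at the second addition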
Target sequence (Q96LB2 whole entry, looked up): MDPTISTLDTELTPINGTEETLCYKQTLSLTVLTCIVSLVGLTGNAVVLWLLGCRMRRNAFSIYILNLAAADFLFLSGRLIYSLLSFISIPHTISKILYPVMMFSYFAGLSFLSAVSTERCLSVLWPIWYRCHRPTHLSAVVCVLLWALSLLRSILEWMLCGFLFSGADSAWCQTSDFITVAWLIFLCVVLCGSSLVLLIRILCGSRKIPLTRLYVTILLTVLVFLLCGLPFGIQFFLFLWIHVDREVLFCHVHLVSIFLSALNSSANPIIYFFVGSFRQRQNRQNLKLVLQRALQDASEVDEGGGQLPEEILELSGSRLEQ
MrgX1 antagonist = human MrgX1 receptor antagonism, primary screen; MRGX1-HEK293 calcium flux, Fluo-4, BAM8-22 antagonism; hits give low values; AID 588676; B-score at 10 µM; hit rate 1.3% among 310,000; Q96LB2;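 active = calcium-response B-score plate-corrected more than 3 library SD below zero, starting fluorescence within 5 deviations, no agonist response on first addition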;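 note: peak minus trough fluorescence over baseline after final BAM8-22 challenge near maximal dose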
RGS4 act = potentiators or activators of RGS4 | HEK293 M3R/inducible RGS4, carbachol calcium flux Fluo4; hits give low values | B-score at 10 µM | hit rate 0.92% among 310,000;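 active = B-score of the integrated calcium signal more than 4 SD below the library mean, with starting fluorescence not abnormally high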;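 note: negative B-score means reduced calcium response which marks RGS4 activation or potentiation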
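System – HEK293 FlpIn-TREx cells, stable M3R, doxycycline-inducible RGS4 · Reagent – ECmax carbachol challenge · Times – compound preincubation 20 min at room temperature before agonist · Technique – Fluo4 fluorescence kinetic imaging of calcium · Measure – B score of integrated Fluo4 ratio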
MrgX1 agonist = human MrgX1 receptor agonism, primary screen; Q96LB2; hit rate 0.44% among 310,000; MrgX1-HEK293 cells, Fluo-4 calcium fluorescence, agonist mode; hits give high values; B-score at 10 µM; AID 588627;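 active = calcium response B-score plate-corrected fluorescence ratio at least 3 library SD, with starting fluorescence B-score inside 5 SD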
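System – MrgX1-expressing HEK293 cells · Incubation – cells plated overnight, dye loaded 0.5 h 37 °C, 0.5 h room temperature · Technique – kinetic Fluo-4 NW fluorescence of intracellular calcium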
RGS4 block = human RGS4 inhibition. P49798. HEK293 M3R/RGS4 inducible, Fluo-4 calcium flux; hits give high values; triggered by carbachol at its EC20. B-score at 10 µM. hit rate 0.45% among 310,000;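 active = B-score, a plate-corrected calcium signal, over three deviations above library mean, with baseline fluorescence within five deviations of library mean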;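 note: RGS4 expression induced by doxycycline in cells with stable M3 receptor; B-score is computed from the integrated fluorescence ratio over baseline after carbachol; higher B-score means a larger calcium signal and so more RGS4 inhibition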
Target sequence (P49798 whole entry, looked up): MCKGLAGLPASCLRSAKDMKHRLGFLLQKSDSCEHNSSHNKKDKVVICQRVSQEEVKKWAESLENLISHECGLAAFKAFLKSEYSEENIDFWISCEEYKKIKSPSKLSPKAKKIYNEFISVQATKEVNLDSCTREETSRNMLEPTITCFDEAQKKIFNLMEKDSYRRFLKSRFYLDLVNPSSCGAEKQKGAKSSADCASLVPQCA
RGS4 inh valid = RGS4 inhibitor validation; HEK293 M3R/RGS4, carbachol calcium Fluo-4 fluorescence; carbachol added at its EC20; 0 = buffer wells, 100 = carbachol control; hit rate 65% among 1,700; calcium response, % at 10 µM; shares compounds with RGS4 block;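 active = duplicate-averaged calcium response above the buffer-only control mean plus 5 SD of those controls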;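 note: integrated fluorescence ratio F max minus min over baseline F0; higher response in RGS4-induced cells means RGS4 inhibition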
M3R Ca ctr = counter-screen for RGS4 inhibitors: effect in non-induced cells; activity (percent), % at 10 µM; HEK293 M3R non-induced, carbachol calcium Fluo-4; submaximal (EC20) carbachol stimulus; buffer wells 0%, carbachol control wells 100%; hit rate 20% among 1,900; shares compounds with RGS4 block; call rule not given here;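 note: RGS4 induction absent so cells express M3R without RGS4; higher means more calcium signal and flags a non-specific hit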
RGS4 inh ctr2 = second counter-screen for RGS4 inhibitors: non-induced cells without carbachol | hit rate 22% among 1,900 | HEK293 M3R/RGS4 non-induced, Fluo-4 calcium, no carbachol; normalised: buffer wells 0%, carbachol wells 100% | calcium response (agonist-mode artifact), % at 10 µM | shares compounds with RGS4 block;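 active = duplicate-averaged calcium rise in uninduced cells above buffer wells' mean plus 5 SD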
Of the large screens only hits and unclear results are named; the others gave an inactive call (follow-up assays come after a bar, where shown). This is a sample that favours compounds with a hit; in the whole collection about 3.5% have one here.

O=C(NCCc1csc(-c2cccnc2)n1)c1ccc(Cl)cc1	none
Cc1ccc(S(=O)(=O)/N=C2/NC(=O)/C(=C/c3ccncc3)S2)cc1	RGS4 block 4.9 | RGS4 inh valid 16% | M3R Ca ctr inactive | RGS4 inh ctr2 inactive
CCN(CC)CCCN=Cc1c(-c2ccccc2)[nH]n(-c2nc3ccccc3s2)c1=O	none
CC[C@H](C)[C@@H](C(=O)NCCCCCCCCCCC(=O)N1CCN(C(=O)OC(C)(C)C)CC1)n1cc(CCCCN=C(NC(=O)OC(C)(C)C)NC(=O)OC(C)(C)C)nn1	none (no result: RGS4 act, RGS4 block)
CCCCn1c(N)c(N(CCOC)C(=O)COC(=O)COc2c(C)cccc2C)c(=O)[nH]c1=O	none
O=C(Oc1cccc2cccnc12)c1cccs1	RGS4 block 7.29 | RGS4 inh valid 48.5% | M3R Ca ctr inactive | RGS4 inh ctr2 inactive
Cc1ccc(C)c(N(CC(=O)NCc2ccco2)C(=O)CNS(=O)(=O)c2ccc(F)cc2)c1	none
O=C(CN(C(=O)CNS(=O)(=O)c1ccc(F)cc1)c1ccc(F)cc1)NCc1ccco1	none | RGS4 inh valid inactive | M3R Ca ctr inactive | RGS4 inh ctr2 inactive
COc1cc(/C=C(\C#N)C(N)=O)ccc1OS(=O)(=O)c1ccc(C)cc1	MrgX1 agonist 43, RGS4 block 4.9 | RGS4 inh valid 30% | M3R Ca ctr 40% | RGS4 inh ctr2 31%
CC(C)=CCc1c(O)cc2c(=O)c3ccc(O)cc3oc2c1O	RGS4 block 11 | RGS4 inh valid 9.0% | M3R Ca ctr inactive | RGS4 inh ctr2 inactive
CC1CCCCC1NC(=O)CN(C)S(=O)(=O)c1ccc2c(c1)CCC(=O)N2 (stereo not given)	none
C=CCOc1ccc(/C=C2/C(=N)N3N=C(CC(=O)N4CCCC4)SC3=NC2=O)cc1OC	none
CCN(CC)c1ccc(/C=N\N2CCN(Cc3ccc(C)cc3)CC2)cc1	none | RGS4 inh valid inactive | M3R Ca ctr inactive | RGS4 inh ctr2 inactive
Cc1cc(C)c(OCC(=O)N2CC=C(c3ccccc3)CC2)c(C)c1	none
O=C1/C(=C\c2cccc(O)c2O)SC(=S)N1Cc1ccccc1	RGS4 block 8.4 | RGS4 inh valid 18% | M3R Ca ctr inactive | RGS4 inh ctr2 inactive
COc1ccccc1CCNC(=O)c1nccnc1C(=O)O	none
CN(C)S(=O)(=O)N(CC(=O)Nc1ccc2ccccc2c1)c1ccccc1	none
O=C(CCC1CCCCC1)NNC(=O)c1cnccn1	RGS4 block 8.4 | RGS4 inh valid 18% | M3R Ca ctr inactive | RGS4 inh ctr2 inactive
O=C(Nc1ccnn1C1CCN(Cc2c[nH]c3ccccc23)CC1)c1ccccc1	none
COc1ccc(-c2noc(CN(C(=O)c3ccc4c(c3)OCO4)C(C)C)n2)cc1	none
Cc1ccc(CNC(=O)CCn2cc(-c3ccc(C)cc3)nc2CCN)cc1	none (no result: RGS4 act, RGS4 block)
CCOC(=O)[C@H]1[C@H]2COc3cc(OC)ccc3[C@@H]2N2C(=O)N(c3ccc(Cl)cc3)C(=O)[C@@]12C	none | RGS4 inh valid inactive | M3R Ca ctr inactive | RGS4 inh ctr2 inactive
CCCCCCCOC(=O)C1=C(C)Nc2ncnn2C1c1cccs1 (stereo not given)	none
CC/S(=N\S(=O)(=O)c1ccc(C)cc1)c1ccccc1 (stereo not given)	none
O=C1NC(c2ccccc2)=C(c2nc3ccccc3s2)C(c2ccc(O)cc2)N1 (stereo not given)	RGS4 block 8.6 | RGS4 inh valid 8.5% | M3R Ca ctr inactive | RGS4 inh ctr2 8.0%
CCOC(=O)c1c(-c2ccc(C)o2)csc1NC(=S)NC(=O)N(C)C	RGS4 block 21 | RGS4 inh valid inactive | M3R Ca ctr inactive | RGS4 inh ctr2 inactive
CCNC(=S)N(CCCO)Cc1cc2cc3c(cc2[nH]c1=O)OCCO3	none
CCn1cc(/C=C(\NC(=O)c2ccc(OC)c(OC)c2)C(=O)N2CCN(C)CC2)c2ccccc21	none
COc1cc(NC(=O)Nn2cnnc2)cc(OC)c1OC	none
Cc1cc(N=Cc2c(O)ccc3cc(Br)ccc23)no1	RGS4 block 9.93 | RGS4 inh valid inactive | M3R Ca ctr inactive | RGS4 inh ctr2 23.5%
N=C1SCC(=O)N1c1ncc(Cc2ccc(F)cc2)s1	none
CCOc1ccc(OCc2ccc(C(=O)N/N=C(\C)c3ccccn3)cc2)cc1	none
O=C(OC1CCOC1=O)C1CCN(S(=O)(=O)c2ccc(Cl)c(C(F)(F)F)c2)CC1 (stereo not given)	none
O=C(Oc1ccccc1)c1cccnc1Oc1ccccc1	RGS4 block 5 | RGS4 inh valid inactive | M3R Ca ctr inactive | RGS4 inh ctr2 inactive
Cc1cc(C(=O)CN2C(=O)NC(c3ccccc3)(c3ccccc3)C2=O)c(C)n1Cc1ccco1	RGS4 block 7.5 | RGS4 inh valid 17% | M3R Ca ctr inactive | RGS4 inh ctr2 inactive
Cc1ccc(S(=O)(=O)NC(C(=O)Oc2cc3oc(=O)cc(C)c3cc2Cl)C(C)C)cc1 (stereo not given)	none
O=C/C=C/c1c(-c2ccccc2)cc2oc3ccccc3cc1-2	MrgX1 agonist 35, RGS4 block 24 | RGS4 inh valid 16% | M3R Ca ctr inactive | RGS4 inh ctr2 inactive
CCOC(=O)[C@@H]1[C@H]2COc3ccccc3[C@@H]2N2C(=O)N(c3cccc(Cl)c3)C(=O)[C@]12C	none | RGS4 inh valid inactive | M3R Ca ctr inactive | RGS4 inh ctr2 inactive
CCOc1ccc(CCNC(=O)C2=C(C)C(=O)OC23CCCCC3)cc1OCC	none
COCCNC(=S)N(CCc1c(C)[nH]c2ccc(Cl)cc12)Cc1cccs1	RGS4 block 5 | RGS4 inh valid 6.0% | M3R Ca ctr inactive | RGS4 inh ctr2 inactive
Nn1c(SCC(=O)Nc2cc(S(=O)(=O)N3CCOCC3)ccc2Cl)nnc1-c1cccnc1	none
CCCn1c(C(CO)Nc2nc(-c3cccc(Br)c3)cs2)nc2ccccc21 (stereo not given)	RGS4 block 10.5 | RGS4 inh valid 32.5% | M3R Ca ctr inactive | RGS4 inh ctr2 inactive
C#Cc1ccc(C(=O)Nc2ccc(N3CCC(C)CC3)c(C(N)=O)c2)cc1	none
O=c1c(C/C=C/c2ccccc2)c(O)ccn1CCc1c[nH]c2ccccc12	RGS4 block 5.74 | RGS4 inh valid 12.5% | M3R Ca ctr 29.5% | RGS4 inh ctr2 inactive
